{"source": "ChEMBL document CHEMBL1142939", "about": "“Neopeltolide, a macrolide from a lithistid sponge of the family Neopeltidae” (J Nat Prod, 2007)", "key": {"[1]": {"tested_on": "A549", "assay": "Cell cycle arrest in A549 cells by accumulation at G1 phase at 1 nM", "type": "functional, Homo sapiens"}, "[2]": {"tested_on": "A549", "assay": "Cell cycle arrest in A549 cells by accumulation at S phase at 1 nM", "type": "functional, Homo sapiens"}, "[3]": {"tested_on": "A549", "assay": "Cell cycle arrest in A549 cells by accumulation at S phase at 100 nM", "type": "functional, Homo sapiens"}, "[4]": {"tested_on": "A549", "assay": "Cell cycle arrest in A549 cells by accumulation at G1 phase at 10 nM", "type": "functional, Homo sapiens"}, "[5]": {"tested_on": "A549", "assay": "Cell cycle arrest in A549 cells by accumulation at G1 phase at 0.1 nM", "type": "functional, Homo sapiens"}, "[6]": {"tested_on": "Candida albicans", "assay": "Antifungal activity against Candida albicans ATCC 44506 by broth dilution assay", "type": "functional", "outline": "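Broth microdilution in 96-well plates, seeded at 10^3 cells/mL. Compound tested as 2-fold dilutions from 5 to 0.4 µg/mL. Incubated 37 °C for 24 h. MIC taken as the lowest concentration completely inhibiting growth. 5-Fluorocytosine served as antifungal control.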"}, "[7]": {"assay": "Cytotoxicity against p53 mutated PANC1 cells ATCC CRL1469 by MTT assay", "type": "cell-based", "conditions": "human, panc-1; call rule not given here", "outline": "(§1)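 MTT cell proliferation assay following previously described protocols. Each sample assayed at least three times to derive the final IC50.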"}, "[8]": {"tested_on": "DLD-1", "assay": "Cytotoxicity against p53 mutated NCI-DLD1 cells by MTT assay", "type": "cell-based", "conditions": "human", "outline": "as §1"}, "[9]": {"assay": "Cytotoxicity against human NCI-ADR-RES cells by MTT assay", "type": "cell-based", "outline": "as §1"}, "[10]": {"tested_on": "A549", "assay": "Cell cycle arrest in A549 cells by accumulation at G2/M phase at 0.1 nM", "type": "functional, Homo sapiens"}, "[11]": {"tested_on": "Candida albicans", "assay": "Antifungal activity against Candida albicans ATCC 44506 at 25 ug/disk by agar diffusion assay", "type": "functional", "conditions": "read-out: IZ", "outline": "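Sabouraud dextrose agar plates seeded with 10^5/mL C. albicans. Disks loaded with 25 µg compound, dried and placed on the agar. Incubated 37 °C for 24 h, then the growth-inhibition zone was measured. A nystatin disk (100 IU) ran on the same plate as control.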"}, "[12]": {"tested_on": "A549", "assay": "Cell cycle arrest in A549 cells by accumulation at G2/M phase at 100 nM", "type": "functional, Homo sapiens"}, "[13]": {"tested_on": "A549", "assay": "Cytotoxicity against human A549 cells ATCC CCL-185 by MTT assay", "type": "cell-based", "outline": "as §1"}, "[14]": {"tested_on": "A549", "assay": "Cell cycle arrest in A549 cells by accumulation at S phase at 10 nM", "type": "functional, Homo sapiens"}, "[15]": {"tested_on": "A549", "assay": "Cell cycle arrest in A549 cells by accumulation at G1 phase at 100 nM", "type": "functional, Homo sapiens"}, "[16]": {"assay": "Cytotoxicity against mouse NCI-P388 cells by MTT assay", "type": "cell-based", "outline": "as §1"}, "[17]": {"tested_on": "A549", "assay": "Cell cycle arrest in A549 cells by accumulation at G2/M phase at 10 nM", "type": "functional, Homo sapiens"}, "[18]": {"tested_on": "A549", "assay": "Cell cycle arrest in A549 cells by accumulation at G2/M phase at 1 nM", "type": "functional, Homo sapiens"}, "[19]": {"tested_on": "A549", "assay": "Cell cycle arrest in A549 cells by accumulation at S phase at 0.1 nM", "type": "functional, Homo sapiens"}}, "note": "pIC50: −log10 of the molar value."}
{"compound": "CCC[C@@H]1C[C@H](OC)C[C@H](C)C[C@@H]2C[C@@H](OC(=O)/C=C\\CCc3coc(/C=C\\CNC(=O)OC)n3)C[C@H](CC(=O)O1)O2", "note": "[NEOPELTOLIDE]", "values": [{"measurement": "Activity", "setting": "[1]", "result": 46.11, "unit": "%"}, {"measurement": "Activity", "setting": "[2]", "result": 39.95, "unit": "%"}, {"measurement": "Activity", "setting": "[3]", "result": 22.02, "unit": "%"}, {"measurement": "Activity", "setting": "[4]", "result": 59.66, "unit": "%"}, {"measurement": "Activity", "setting": "[5]", "result": 46.4, "unit": "%"}, {"measurement": "MIC", "setting": "[6]", "result": 0.625, "unit": "µg/mL"}, {"measurement": "Activity", "setting": "[7]", "result": "Active"}, {"measurement": "Activity", "setting": "[8]", "result": "Active"}, {"measurement": "pIC50", "setting": "[9]", "result": 8.29}, {"measurement": "Activity", "setting": "[10]", "result": 13.59, "unit": "%"}, {"measurement": "zone of inhibition at 25 µg/disc", "setting": "[11]", "result": 17, "unit": "mm"}, {"measurement": "Activity", "setting": "[12]", "result": 14.95, "unit": "%"}, {"measurement": "pIC50", "setting": "[13]", "result": 8.92}, {"measurement": "Activity", "setting": "[14]", "result": 30.27, "unit": "%"}, {"measurement": "Activity", "setting": "[15]", "result": 63.03, "unit": "%"}, {"measurement": "pIC50", "setting": "[16]", "result": 9.25}, {"measurement": "Activity", "setting": "[17]", "result": 10.07, "unit": "%"}, {"measurement": "Activity", "setting": "[18]", "result": 13.94, "unit": "%"}, {"measurement": "Activity", "setting": "[19]", "result": 40.01, "unit": "%"}]}
{"compound": "CC(=O)O[C@H]1C(=O)[C@@]2(C)[C@H]([C@H](OC(=O)c3ccccc3)[C@]3(O)C[C@H](OC(=O)[C@H](O)[C@@H](NC(=O)c4ccccc4)c4ccccc4)C(C)=C1C3(C)C)[C@]1(OC(C)=O)CO[C@@H]1C[C@@H]2O", "note": "[PACLITAXEL]", "values": [{"measurement": "Activity", "setting": "[3]", "result": 0, "unit": "%"}, {"measurement": "Activity", "setting": "[12]", "result": 98.44, "unit": "%"}, {"measurement": "Activity", "setting": "[15]", "result": 1.56, "unit": "%"}]}
